Here are results for one molecule from ChEMBL document CHEMBL1130118, “A novel radioiodination reagent for protein radiopharmaceuticals with L-lysine as a plasma-stable metabolizable linkage to liberate m-iodohippuric acid after lysosomal proteolysis” (J Med Chem, 1997).

Holding throughout (assay type): ADME, organism-based
Data set [1] has as its system Mus musculus. Put plainly: The biodistribution time for [131 I ]L-HML-NGA radioactivity after concomitant administration of [131 I ]L-HML-NGA and [125 I ]MPH-NGA in mice. It is expressed as percent injected dose per intestine. The note with it: in vivo. In a few lines: (§1)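 Six-week-old male ddY mice were given one i.v. co-injection of a 131I/125I-labelled NGA pair, each diluted to 90 µg/mL protein in 0.1 M PBS pH 6.0 and mixed 1:1, giving 9 µg of each radioiodinated NGA per mouse. Groups of five were killed at 5, 15, 30 min, 1 h and 3 h. Organs were weighed and counted in a well counter. Values are % ID per organ, blood as % ID/g, mean (SD).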

For data set [2], the system named is Mus musculus. Put plainly: The biodistribution time for [131 I ]L-HML-NGA radioactivity after concomitant administration of [131 I ]L-HML-NGA and [125 I ]MIH-NGA in mice. It is expressed as percent injected dose per stomach. The note with it: in vivo. Put shortly: as §1
Data set [3] concerns Mus musculus. Put plainly: The biodistribution time for [131 I ]L-HML-NGA radioactivity after concomitant administration of [131 I ]L-HML-NGA and [125 I ]MIH-NGA in mice. It is expressed as percent injected dose per gram of blood tissue. The note with it: in vivo. Put shortly:
as §1

Data set [4] in a line: Cumulative radioactivity exerted by [131 I ]L-HML-NGA in the feces at 24 hour postinjection of [131 I ]L-HML-NGA and [125 I ]MPH-NGA. As to conditions: in vivo. In a few lines: (§2)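 Mice received one i.v. co-injection of the dual-isotope NGA mixture, 9 µg of each radioiodinated protein, and were housed in metabolic cages for 24 h. Cumulative urine and feces were collected and counted. Values are % injected dose, mean (SD) of five animals, with a Student's paired t-test between the two co-administered conjugates.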

Data set [5] is described as follows: Cumulative radioactivity exerted by [131 I ]L-HML-NGA in the urine at 24 hour postinjection of [131 I ]L-HML-NGA and [125 I ]HML-IT-NGA. The note with it: in vivo. In a few lines: as §2
The subject of data set [6] is Mus musculus. Put plainly: Biodistribution time for compound radioactivity after concomitant administration of compound and [125 I ]MIH-NGA in mice was expressed as % injected dose per liver after 15 min. The note with it: in vivo, 0.25 h. Put shortly:
as §1

The species named for data set [7] is Homo sapiens. Put plainly: The percent protein-bound radioactivity in NGAfractions following incubation of radioiodinated [131 I ]L-HML-NGA in human serum after 6 hours. As to conditions: in vivo. In a few lines: (§3)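 Conjugates were diluted to 0.5 mg/mL in 0.1 M PBS pH 6.0, and 20 µL was added to 230 µL of freshly prepared human serum. Samples were incubated at 37 °C and taken at 1, 3, 6 or 24 h. Protein-bound fraction (Rf 0) was separated from small metabolites (Rf 0.6-0.9) by paper chromatography in methanol-water 4:1. Protein-bound radioactivity was divided by the initial radiochemical purity. Values are mean (SD).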

For data set [8], the system named is Mus musculus. Kind of data set: The biodistribution time for [131 I ]L-HML-NGA radioactivity after concomitant administration of [131 I ]L-HML-NGA and [125 I ]MPH-NGA in mice. It is expressed as percent injected dose per liver. Ent after 1 hour. As to conditions: in vivo. Put shortly: as §1
The species named for data set [9] is Homo sapiens. Put plainly: The percent protein-bound radioactivity in NGAfractions following incubation of radioiodinated [131 I ]L-HML-NGA in human serum after 3 hours. As to conditions: in vivo. Put shortly: as §3
Data set [10] relates to Mus musculus. Kind of data set: The biodistribution time for [131 I ]L-HML-NGA radioactivity after concomitant administration of [131 I ]L-HML-NGA and [125 I ]L-HML-IT-NGA in mice. It is expressed as percent injected dose per stomach. As to conditions: in vivo. Put shortly: as §1
The nature of data set [11]: Cumulative radioactivity exerted by [131 I ]L-HML-NGA in the urine at 24 hour postinjection of [131 I ]L-HML-NGA and [125 I ]MIH-NGA. The note with it: in vivo. In a few lines:
as §2

Data set [12] relates to Mus musculus. Put plainly: The biodistribution time for [131 I ]L-HML-NGA radioactivity after concomitant administration of [131 I ]L-HML-NGA and [125 I ]MPH-NGA in mice. It is expressed as percent injected dose per gram of blood tissue. As to conditions: in vivo. Put shortly: as §1
Data set [13] concerns Mus musculus. Kind of data set: The biodistribution time for [131 I ]L-HML-NGA radioactivity after concomitant administration of [131 I ]L-HML-NGA and [125 I ]MIH-NGA in mice. It is expressed as percent injected dose per neck. The note with it: in vivo. Put shortly: as §1

Several values for one entry are separate records, joined by “and”; a condition that tells them apart may be missing. Equal entries are not always repeated.

Turning to `N[C@@H](CS)C(=O)SC1CC(=O)N(CCCC[C@H](NC(=O)CNC(=O)c2cccc([131I])c2)C(=O)O)C1=O` (stereo partly drawn), the Radioactivity is 0.66% and 4.66% and 4.59% and 5.75% and 5.43% with Mus musculus [1]; 0.39% and 0.47% and 0.46% and 0.45% and 0.51% in the data set on Mus musculus [2]; 1.22% and 2.93% and 1.48% and 0.58% and 0.43% in the data set with Mus musculus [3]; 3.28% in [4]; 80.07% in [5]; 54.33% in the data set with Mus musculus [6]. Also, the Radioactivity in the data set filed under Homo sapiens [7] was 98.39%; with Mus musculus [8] it was 4.29%; in the data set filed under Homo sapiens [9] it was 99.07%; with Mus musculus [10], 0.17% and 0.46% and 0.3% and 0.35%; in data set [11], 87.32%; in the data set with Mus musculus [12], 1.22% and 3.14% and 1.28% and 0.54% and 0.31%. In addition, in the data set with Mus musculus [13], the Radioactivity was 0.07% and 0.25% and 0.12% and 0.05% and 0.03%.
